Assay [1] can be described thus: Inhibition of beta-lactamase VIM2 (unknown origin) expressed in Escherichia coli BL21(DE3) using imipenem as substrate by measuring substrate hydrolysis at 200 uM by spectrophotometric analysis. A digest of the protocol: (§1)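 Purified enzyme (overproduced in E. coli BL21(DE3), pET-9a; ion-exchange and gel filtration), 1-70 nM final. Reporter substrate 150 μM imipenem, read at 300 nm, 30 °C, 50 mM HEPES pH 7.5. Single-point screen at 100 or 200 μM; Ki from v0/vi vs [I] (0.5–1,000 μM final) assuming competitive inhibition, or Dixon plot. Triplicate.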

Assay [2] can be described thus: Inhibition of beta-lactamase VIM4 (unknown origin) expressed in Escherichia coli BL21(DE3) using imipenem as substrate by measuring substrate hydrolysis at 200 uM by spectrophotometric analysis. A digest of the protocol:
as §1

A short description of assay [3]: Inhibition of beta-lactamase L1 (unknown origin) expressed in Escherichia coli BL21(DE3) using nitrocefin as substrate by measuring substrate hydrolysis at 100 uM preincubated for 30 mins by spectrophotometric analysis. In outline:
(§2)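 Enzyme 0.2–0.8 nM in 25 mM HEPES pH 7.5 with 50 μM ZnCl2 final, pre-incubated 30 min at 21 °C with inhibitor (100 μM screen). Nitrocefin 100 μM final, read at 482 nm, 30 °C. Residual activity vs three uninhibited samples; Ki (1–100 μM inhibitor) from Hanes linearization, competitive model. Triplicate.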

A short description of assay [4]: Inhibition of beta-lactamase IMP-1 (unknown origin) expressed in Escherichia coli BL21(DE3) using imipenem as substrate by measuring substrate hydrolysis at 200 uM by spectrophotometric analysis. A digest of the protocol: as §1
Assay [5] is described as follows: Inhibition of beta-lactamase NDM-1 (unknown origin) expressed in Escherichia coli LZ2310 assessed as potentiation of ceftazidime antibacterial activity by measuring ceftazidime induced diameter of inhibition zone at 40 uM incubated for 18 hrs by disk diffusion method (reference value: 15 mm). A digest of the protocol:
(§3)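 Efflux-deficient E. coli LZ2310 (NorE, MdfA, AcrA knocked out) carrying pLB-II with the cloned MBL gene. Mueller-Hinton, CLSI disk diffusion; antibiotic disks (30 µg cefoxitin for VIM-2, 10 µg ampicillin for VIM-4, 30 µg ceftazidime for NDM-1/IMP-1) loaded with inhibitor in DMSO (≤15 µL). Zone diameter after 18 h, 35 ± 1 °C; DMSO and 220 µg EDTA controls. Triplicate.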
Background: A growth-free zone around the sample is the usual read-out of agar diffusion tests.

Assay [6] can be described thus: Inhibition of beta-lactamase VIM2 (unknown origin) expressed in Escherichia coli BL21(DE3) using imipenem as substrate by measuring substrate hydrolysis at 100 uM by spectrophotometric analysis. In outline:
as §1

A short description of assay [7]: Inhibition of beta-lactamase NDM1 (unknown origin) expressed in Escherichia coli BL21(DE3) using cefotaxime/nitrocefin as substrate by measuring substrate hydrolysis by spectrophotometric analysis. A digest of the protocol:
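His-tagged enzyme from E. coli BL21(DE3) pET-15b, affinity-purified, 1-70 nM final. Reporter substrate 120 μM cefotaxime (260 nm) or 100 μM nitrocefin (482 nm), 30 °C, 50 mM HEPES pH 7.5. Inhibitor 0.5–1,000 μM final; competitive Ki from v0/vi vs [I] slope or Dixon plot. Triplicate.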

Assay [8] in a line: Inhibition of beta-lactamase VIM4 (unknown origin) expressed in Escherichia coli BL21(DE3) using imipenem as substrate by measuring substrate hydrolysis at 100 uM by spectrophotometric analysis. A digest of the protocol: as §1
A short description of assay [9]: Inhibition of beta-lactamase IMP-1 (unknown origin) expressed in Escherichia coli BL21(DE3) using imipenem as substrate by measuring substrate hydrolysis at 100 uM by spectrophotometric analysis. In outline: as §1
A short description of assay [10]: Inhibition of beta-lactamase NDM1 (unknown origin) expressed in Escherichia coli BL21(DE3) using cefotaxime/nitrocefin as substrate by measuring substrate hydrolysis at 100 uM by spectrophotometric analysis.
The nature of assay [11]: Inhibition of beta-lactamase IMP-1 (unknown origin) expressed in Escherichia coli LZ2310 assessed as potentiation of ceftazidime antibacterial activity by measuring ceftazidime induced diameter of inhibition zone at 40 uM incubated for 18 hrs by disk diffusion method (reference value: 9 mm). A digest of the protocol: as §3
A short description of assay [12]: Inhibition of beta-lactamase IMP-1 (unknown origin) expressed in Escherichia coli BL21(DE3) using imipenem as substrate by measuring substrate hydrolysis by spectrophotometric analysis. A digest of the protocol: as §1
Assay [13] in a line: Inhibition of beta-lactamase CphA (unknown origin) expressed in Escherichia coli BL21(DE3) using imipenem as substrate by measuring substrate hydrolysis by spectrophotometric analysis. In outline:
(§4)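 Enzyme 0.2–0.8 nM in 15 mM cacodylate pH 6.5, no added zinc, pre-incubated 30 min at 21 °C with inhibitor (100 μM screen). Imipenem substrate added from 10 mM stock; hydrolysis at 300 nm, 30 °C. Residual activity vs three uninhibited samples; Ki (1–100 μM inhibitor) by Hanes linearization, competitive model. Triplicate.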

Assay [14] is described as follows: Inhibition of beta-lactamase VIM4 (unknown origin) expressed in Escherichia coli BL21(DE3) using imipenem as substrate by measuring substrate hydrolysis by spectrophotometric analysis. In outline:
as §1

Assay [15] can be described thus: Inhibition of beta-lactamase CphA (unknown origin) expressed in Escherichia coli BL21(DE3) using imipenem as substrate by measuring substrate hydrolysis at 100 uM by spectrophotometric analysis. In outline: as §4
Assay [16] in a line: Inhibition of beta-lactamase VIM2 (unknown origin) expressed in Escherichia coli BL21(DE3) using imipenem as substrate by measuring substrate hydrolysis by spectrophotometric analysis. A digest of the protocol:
as §1

The nature of assay [17]: Inhibition of beta-lactamase VIM-2 (unknown origin) expressed in Escherichia coli LZ2310 assessed as potentiation of cefoxitin antibacterial activity by measuring cefoxitin induced diameter of inhibition zone at 40 uM incubated for 18 hrs by disk diffusion method (reference value: 14 mm). A digest of the protocol:
as §3

A short description of assay [18]: Inhibition of beta-lactamase L1 (unknown origin) expressed in Escherichia coli BL21(DE3) using nitrocefin as substrate by measuring substrate hydrolysis at 200 uM preincubated for 30 mins by spectrophotometric analysis.
Assay [19] can be described thus: Inhibition of beta-lactamase VIM-4 (unknown origin) expressed in Escherichia coli LZ2310 assessed as potentiation of ampicillin antibacterial activity by measuring ampicillin induced diameter of inhibition zone at 40 uM incubated for 18 hrs by disk diffusion method (reference value: 6 mm). In outline:
as §3

A short description of assay [20]: Inhibition of beta-lactamase L1 (unknown origin) expressed in Escherichia coli BL21(DE3) using nitrocefin as substrate by measuring substrate hydrolysis preincubated for 30 mins by spectrophotometric analysis. In outline: as §2
A short description of assay [21]: Inhibition of beta-lactamase NDM1 (unknown origin) expressed in Escherichia coli BL21(DE3) using cefotaxime/nitrocefin as substrate by measuring substrate hydrolysis at 200 uM by spectrophotometric analysis.

Activity calls are given as the source filed them. No cut-off for these calls is given here.

What is called inhibition is the share of the control response that was lost under treatment. One may read the Ki as a dissociation constant, usually derived from enzyme kinetics or from competition with a known ligand. Low values mean a stronger hold on the target, high ones a looser hold on the target. For `S=c1[nH]nc(-c2ccc(Cl)cc2)n1/N=C/c1ccc(OCc2ccccc2)cc1`, the inhibition result in [1], in [2], in assay [4], in assay [6], in assay [8] and in [9] was “inactive” in each case. Moreover, the inhibition in [3] stood at 40%. In [5], the inhibition zone (IZ) was determined as 15 mm. In assay [7], affinity was put at a Ki of 4.1 µM.
For the compound `COc1ccc(/C=N/n2c(-c3ccccc3C)n[nH]c2=S)c(O)c1`, the inhibition in assay [10] came out at 32%; in assay [3], 55%; in assay [6], 58%; in assay [8], 55%. Besides, the inhibition zone (IZ) in assay [11] was 9 mm. Besides, the inhibition constant (Ki) was found to be 9 µM in [12] and 32 µM in assay [13].
Consider `Oc1ccc(/C=N/n2c(-c3cccc(F)c3)n[nH]c2=S)c(O)c1`, for which the inhibition entry in [1], in [4], in assay [6] and in assay [9] was “inactive” throughout. In addition, in assay [3], the inhibition is 25%. Moreover, the inhibition zone (IZ) in assay [5] was 15 mm. Moreover, the Ki in [14] turned out to be 4 µM; in [7], 11.7 µM.
Turning to `O=C(O)c1ccccc1/C=N/n1c(COc2ccc3ccccc3c2)n[nH]c1=S`, the inhibition in [3] is 60%; in [15] it was 42%; in [9], 35%. Also, the results for the inhibition zone (IZ) in [5] and in assay [17] were 15 mm and 14 mm, respectively. For the same compound, the inhibition constant Ki turned out to be 3 µM in assay [14], 2.4 µM in [7] and 2 µM in assay [16].
Take `S=c1[nH]nc(CC(c2ccccc2)c2ccccc2)n1/N=C/c1ccc(OCc2ccccc2)cc1`: the inhibition result in assay [1], in assay [2], in [3], in assay [18], in assay [6] and in [8] was “inactive” each time. Further, the inhibition zone (IZ) in [5] is 15 mm. Besides, the inhibition in assay [15] and in assay [9] was 30% throughout.
Turning to `Cc1ccccc1-c1n[nH]c(=S)n1/N=C/c1ccccc1[N+](=O)[O-]`, the inhibition result in assay [10], in [1], in [6] and in [21] was “inactive” throughout. The inhibition zone (IZ) in assay [19] came out at 6 mm; in assay [11], 9 mm. Moreover, the inhibition constant (Ki) in [20] was 30 µM; in assay [14], 2.4 µM; in assay [12], 11 µM; in assay [13], 5 µM.
For `O=C(O)c1ccccc1/C=N/n1c(-c2ccc(OCc3ccccc3)cc2)n[nH]c1=S`, the Ki in [20] is 0.4 µM; in assay [14], 1 µM; in assay [7], 2.8 µM; in assay [16], 0.9 µM. Further, the inhibition zone (IZ) in assay [5] came out at 15 mm; in assay [17], 14 mm. The same compound yielded an inhibition in assay [9] of 62%.
Turning to `S=c1[nH]nc(-c2ccc(OCc3ccccc3)cc2)n1/N=C/c1ccc(OCc2ccccc2)cc1`, the inhibition result in assay [1], in assay [2], in assay [3], in [18], in assay [6] and in assay [8] was “inactive” in each case. Besides, the inhibition constant Ki came to 3.2 µM in assay [7] and 2.2 µM in [12].
Turning to `O=C(O)c1ccccc1/C=N/n1c(CC(c2ccccc2)c2ccccc2)n[nH]c1=S`, the Ki in assay [20] turned out to be 2.4 µM; in assay [14], 5.6 µM; in [7], 2.7 µM; in assay [16] it was 25.4 µM; in assay [13], 15 µM. The inhibition result in assay [4] and in assay [9] was “inactive” each time. The inhibition zone (IZ) in assay [5] is 15 mm.
Regarding `O=C(O)c1ccccc1/C=N/n1c(CCc2ccccc2)n[nH]c1=S`, the inhibition result in [10] and in [21] was “inactive” each time. Moreover, the inhibitory constant (Ki) in assay [20] was found to be 4 µM; in assay [16], 7 µM. For the same compound, the inhibition zone (IZ) in [5] turned out to be 15 mm; in assay [17], 14 mm. For the same compound, the inhibition stood at 50% in [15], 56% in [8] and 37% in [9].
For `O=C(O)c1ccccc1/C=N/n1c(-c2cccc(C(F)(F)F)c2)n[nH]c1=S`, the inhibition result in [1] and in assay [6] was “inactive” each time. Besides, the inhibition in assay [3] came to 40%; in assay [4] it was 50%; in assay [15], 35%. Also, the inhibition zone (IZ) in assay [5] stood at 15 mm. The compound also registered an inhibition constant Ki in assay [14] of 1.6 µM.
With `S=c1[nH]nc(-c2cccc3ccccc23)n1/N=C/c1ccc(OCc2ccccc2)cc1`, the inhibition result in assay [10], in assay [1], in [6] and in assay [21] was “inactive” in each case. The inhibition constant Ki amounted to 30 µM in assay [20], 2.4 µM in assay [14], 0.1 µM in [12] and 4 µM in assay [13]. The inhibition zone (IZ) in assay [11] was 9 mm; in assay [17] it was 14 mm.
As to `Cc1ccccc1-c1n[nH]c(=S)n1/N=C/c1ccc(C(=O)O)cc1`, the inhibition entry in [10] and in assay [21] was “inactive” each time. The inhibition was determined as 59% in assay [3] and 57% in assay [8]. Besides, the inhibition zone (IZ) in assay [11] was 9 mm; in assay [17], 14 mm. Also, the Ki in assay [16] came out at 11 µM; in [12], 11 µM; in assay [13], 31 µM.
For `S=c1[nH]nc(-c2cccc(Cl)c2)n1/N=C/c1ccc(OCc2ccccc2)cc1`, the inhibition result in assay [1], in assay [4], in assay [6] and in assay [9] was “inactive” each time. Besides, the values for the inhibition in assay [3] and in assay [8] were 60% and 35%, respectively. Further, the inhibition zone (IZ) in assay [5] stood at 15 mm. In addition, affinity in assay [7] was put at a Ki of 6.7 µM.

For the origin of these results see ChEMBL document CHEMBL4706580, “4-Amino-1,2,4-triazole-3-thione-derived Schiff bases as metallo-β-lactamase inhibitors” (Eur J Med Chem, 2020).
